Compound activity: PubChem BioAssay, several laboratories
Beta cell apopt: blocks beta cell apoptosis. protection from apoptosis, % (test concentration not listed). 300,000 compounds, 0.8% hits. INS-1E cytokine-induced death, ATP luminescence, 48 h; percent of positive-control rescue, neutral wells zero;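 active = Every replicate reaches about 75%, or at least half do and their mean reaches it too, limit read from the data; inconclusive = At least half of replicates reach the limit but their mean does not; inactive = Under half of replicates reach the limit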;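 note: 0% = cytokine-treated negative control wells and 100% = positive control rescue; higher means more ATP so stronger rescue from cytokine killing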
T cruzi inh: T. cruzi replication inhibition; AID 1885; 300,000 compounds, 1.4% hits; T. cruzi beta-gal in NIH3T3, luminescence, 90 h; inhibition, % (concentration not given with the values);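 active = mean inhibition across valid replicates above about 55%, limit read from the data; inconclusive = mean below that limit but half or more replicates reach it; inactive = mean below it, under half of replicates reach it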;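 note: signal also drops with host cell toxicity which is not excluded here; 0% = plate median of DMSO wells and 100% = zero luminescence signal; higher percent means less beta-gal luminescence so fewer parasites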
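Material: NIH/3T3 host cells with β-galactosidase reporter T. cruzi; Input: 5,000 host fibroblasts per well; Medium: DMEM, 2% fetal bovine serum; Compound: 50 nL DMSO compound solution per well; Schedule: 3 h host attachment, then at least 90 h co-culture; Detection: luminescent β-galactosidase signal after 60 min lysis.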
GRIN3A LBD mod: NR3A (human) ligand-binding domain modulation; NR3A LBD differential scanning fluorimetry, Tm shift; 0% = protein alone, 100% = glycine-bound protein; Tm shift relative to glycine control, % at 25 µM; 340,000 compounds, 2.5% hits; AID 1259313;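 active = melting temperature shift of at least 10% of the positive control shift, at one fixed dose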
CSC inhib: cancer stem cell inhibition | inhibition, % at 7.5 µM | cancer stem cell-like cells viability, luminescence | AID 2717 | 300,000 compounds, 1.1% hits; in the data active = inhibition above about 75%; inconclusive = no clear call, values can overlap the other calls; tested in HMLE shEcad cells
CHOP inhibitor: inhibitors of CHOP induction in ER stress response. inhibition, % at 10 µM. 220,000 compounds, 3.8% hits. CHO-K1 CHOP-promoter luciferase, tunicamycin-induced, 15-18 h;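 active = compounds that reduced the stress-induced luciferase reporter signal by more than about 70% of percent inhibition, limit read from the data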;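 note: 0% = tunicamycin plus vehicle and 100% = wells without tunicamycin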
PREPL inh: inhibits the human prolyl oligopeptidase-like enzyme; Q4J6C6; recombinant PREPL, fluorescence polarization activity-based probe; inhibition, % at 5.96 µM; 320,000 compounds, 0.68% hits; AID 2751; in the data active = inhibition above about 43%;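 note: 0% = enzyme with DMSO and 100% = wells lacking enzyme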
Target sequence (Q4J6C6 whole entry, looked up): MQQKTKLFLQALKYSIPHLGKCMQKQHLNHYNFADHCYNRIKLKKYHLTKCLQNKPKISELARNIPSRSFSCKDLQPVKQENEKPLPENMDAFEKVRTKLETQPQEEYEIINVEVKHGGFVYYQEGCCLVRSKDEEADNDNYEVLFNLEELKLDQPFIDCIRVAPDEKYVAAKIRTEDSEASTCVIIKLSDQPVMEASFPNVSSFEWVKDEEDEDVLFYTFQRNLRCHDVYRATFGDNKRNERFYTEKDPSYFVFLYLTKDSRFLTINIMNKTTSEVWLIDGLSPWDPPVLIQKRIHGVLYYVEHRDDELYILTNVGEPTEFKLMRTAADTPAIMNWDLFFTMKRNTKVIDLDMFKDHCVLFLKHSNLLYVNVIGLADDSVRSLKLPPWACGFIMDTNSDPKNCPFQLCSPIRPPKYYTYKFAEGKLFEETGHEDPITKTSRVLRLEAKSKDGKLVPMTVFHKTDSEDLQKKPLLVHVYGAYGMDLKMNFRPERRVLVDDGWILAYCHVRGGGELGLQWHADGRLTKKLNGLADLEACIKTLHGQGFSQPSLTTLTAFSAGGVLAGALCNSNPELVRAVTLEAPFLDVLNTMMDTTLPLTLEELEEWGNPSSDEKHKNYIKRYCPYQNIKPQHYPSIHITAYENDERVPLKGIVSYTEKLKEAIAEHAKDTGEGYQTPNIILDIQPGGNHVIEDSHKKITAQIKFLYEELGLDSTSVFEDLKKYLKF
An asterisk follows results filed as active; u = inconclusive; x = no result given; ! = not active in a repeat. Rows were chosen to be rich in hits. Some 6.7% of all compounds tested hit in one or more screens of this group.

SMILES | Beta cell apopt | T cruzi inh | GRIN3A LBD mod | CSC inhib | CHOP inhibitor | PREPL inh
Cc1ccc(S(=O)(=O)NC(=O)c2ccc(-c3ccc(-c4ccccc4)cc3)o2)c(C)c1 | 1 | -16 | x | 82* | 16 | -7
COc1ccc(/C=N/NC(=O)c2nnn(-c3nonc3N)c2-c2cccs2)cc1OC | -10 | -15 | 9 | 2 | x | 17
N#C/C(=C\c1ccccc1[N+](=O)[O-])C(=O)NC1CCCCC1 | -8 | -3 | -1 | -8 | -48 | -4
O=C(O)c1cc(S(=O)(=O)N2CC3CC3C2C(=O)O)c(Cl)cc1Cl (stereo unspecified) | 0 | -16 | -1 | -20 | x | -6
CN(CCOc1ccc(Cl)cc1)CC(O)c1ccccc1 (stereo unspecified) | 3 | 53 | -3 | 4 | x | 13
CC(=Nc1ccccc1)c1sc2ccccc2c1O | -4 | 26 | 2 | 11 | 33 | 9
FC(F)(F)COc1nc(OCC(F)(F)F)nc(N2CCN(c3ccccc3)CC2)n1 | 5 | x | 12* | 7 | 20 | 11
O=C(N/N=C/c1cn(-c2cccs2)nc1-c1ccccc1)c1ccc(O)cc1 | -14 | 25 | 12* | u | 63 | 5
COc1ccc(NC(=O)CCN2CCN(C/C=C/c3ccccc3)CC2)cc1 | x | 57* | -2 | x | x | 25
CCN(CC(=O)NCc1ccccc1Cl)CC(=O)Nc1c(F)cccc1F | 1 | 1 | -2 | -8 | 4 | -6
Cc1nn(-c2ccccc2)c(C)c1-c1nnc(-c2c(C)nn(-c3ccccc3)c2C)o1 | 4 | 30 | -3 | 25 | 8 | 2
CN1CCc2c(sc3c2C(=O)NC(c2cccc(OC(=O)c4cccs4)c2)N3)C1 (stereo unspecified) | -8 | 3 | -1 | 17 | 32 | 52*
O=C(Nc1nccs1)c1sc2cc(Cl)ccc2c1Cl | 22 | 59* | 1 | 54 | 62 | -4
COc1ccc(N2CCN(C(=O)CN3CCN(c4nc(-c5ccc(F)cc5)cs4)CC3)CC2)cc1 | 45 | 3 | -2 | 1 | 80* | 7
Cc1ccc(-c2nc3ccccc3o2)cc1NC(=O)Cc1cccs1 | 3 | -4 | -1 | 7 | 80* | 17
COc1ccc(/C=N/c2oc(-c3ccccc3)cc2C#N)cc1OC | -6 | -6 | 37* | -7 | 20 | 5
N#Cc1c(N2CCN(C(=O)c3ccccc3Cl)CC2)nc(-c2ccccc2)c2c1CCCC2 | 49 | 57* | 10 | 27 | 5 | -3
CCCCC(=O)NC(c1ccc(Cl)cc1)c1ccc2cccnc2c1O (stereo unspecified) | 97* | 71* | 0 | 153* | x | -4
CCOC(=O)c1ccc(Oc2coc3cc(O)ccc3c2=O)cc1 | 2 | -16 | -2 | 5 | x | 18
O=C1CNC(=S)N1Cc1ccccc1 | -9 | -7 | -21 | -10 | -15 | 3
Cc1ccc(C(=O)OCn2ncc(Cl)c(Cl)c2=O)cc1 | 101* | 50 | -1 | x | 107* | 11
Fc1ccc(NC(=S)Nc2cc(-c3ccccc3)[nH]n2)cc1Cl | 1 | 34 | 26* | 88* | 70* | -10
COc1cc(/C=c2\sc3n(c2=O)CCCN=3)ccc1O | -1 | 6 | -3 | 8 | 6 | -5
Nc1ccc(C(=O)N/N=C/c2sc(N3CCOCC3)nc2-c2ccccc2)cc1 | 5 | 9 | -1 | 4 | -29 | 12
NC(=O)C1CCN(c2oc(/C=C/c3ccccc3)nc2S(=O)(=O)c2ccccc2)CC1 | -7 | 5 | 0 | -14 | x | 1
SMILES | Beta cell apopt | T cruzi inh | GRIN3A LBD mod | CSC inhib | CHOP inhibitor | PREPL inh
CCOc1ccc(Nc2nc(NCc3ccco3)nc(N)c2[N+](=O)[O-])cc1 | -2 | -5 | 12* | -4 | 0 | 15
COc1ccc(-c2ccnc3nc(Sc4ncc(C(F)(F)F)cc4Cl)nn23)cc1 | -4 | 37 | -1 | 2 | 63 | 6
CC1(C)Cc2c(cnn2-c2ccccc2)C(=O)/C1=N\NC(=O)c1ccccc1N | -7 | -6 | -1 | 14 | 48 | 21
CSC1CCCCC1(O)CSc1nc2c(cc1C#N)CCCC2 (stereo unspecified) | 3 | 13 | 4 | 0 | 85* | 0
COc1ccc2c(c1)c(C(=O)N/N=C/c1ccc(O)c(O)c1)c(C)n2C | -3 | -16 | 2 | 19 | 38 | 9
COc1cc(/C=C2/SC(=O)NC2=O)ccc1OCc1ccccc1 | 14 | -20 | -1 | 26 | x | 9
Cc1ccc(NS(=O)(=O)c2ccc(NC(=O)c3cccc(NC(=O)C(C)C)c3)cc2)cc1 | 21 | -1 | 18* | 37 | 12 | 1
c1ccc(-c2csc(-n3cccn3)n2)cc1 | 2 | -14 | 0 | -3 | 2 | -19
N#Cc1cn(CCOc2ccccc2F)c2ccccc12 | -10 | -1 | -12 | 8 | 74* | -33
CC(C)CC(=O)N1CC=CC[C@@H](c2ccc(Cl)cc2)N(Cc2ccc(Cl)cc2)C(=O)[C@@H]1Cc1ccccc1 | x | x | 12* | x | x | x
CC(=O)c1sc(N/N=C/c2cccc(O)c2)nc1C | x | 10 | 14* | -16 | -5 | 6
CCn1c(O)c(C2=c3ccccc3=NC2=O)c2cc(Br)ccc21 | -11 | 61* | 2 | 23 | 23 | 0
CC(OC(=O)CNC(=O)c1ccc2ccccc2c1)C(=O)N(C)C1CCCCC1 (stereo unspecified) | -2 | -10 | 2 | -6 | x | 32
CC(C)(C)c1nc2ccccc2c2nnc(SCC(=O)Nc3nc4ccccc4s3)n12 | 0 | 13 | 7 | -19 | 19 | 3
CN(C)CCCN(C(=O)c1ccc2c(c1)OCCO2)c1nc2ccc(Cl)cc2s1 | -11 | 42 | x | 0 | x | -3
Cc1ccccc1OCC(=O)OCC(=O)Nc1cc(S(=O)(=O)N2CCCCC2)ccc1Cl | -5 | -5 | -5 | -1 | x | 3
C=C1CCN([C@@H](CC(C)C)C(=O)Nc2ccc(OC)cc2)S(=O)(=O)c2ccccc21 | 2 | -1 | -4 | -7 | x | -2
CC(C)Cn1c(O)c(N=NC(=O)c2cccc(S(=O)(=O)N3CCCCC3)c2)c2ccccc21 | 38 | 12 | -2 | 91* | -7 | 18
O=C(O)c1cccnc1SCc1cccc(Br)c1 | -3 | -12 | -3 | 16 | x | 11
CC(C)OC(=O)CSc1ncnc2c1cnn2Cc1ccccc1 | -7 | -9 | 3 | -7 | 75* | 3
COCCN(CCOC)S(=O)(=O)c1ccc(C(=O)Nc2c(C)n(C)n(-c3ccccc3)c2=O)cc1 | 1 | 3 | 0 | -8 | 12 | 13
O=C(Cn1c(COc2ccccc2)nc2ccccc21)Nc1cccc(Cl)c1 | -3 | 3 | -7 | -11 | 78* | -6
O=C(Nc1nc2c(F)cc(F)cc2s1)c1ccccn1 | 93* | 61* | -2 | 42 | 79* | 1
Cc1ccc(NC(=O)CN(C)CC(=O)Nc2sc3c(c2C(N)=O)CCC3)cc1 | 0 | -1 | -1 | 7 | x | 14
CCc1ccc(-c2csc(NC(=O)COC(=O)CCc3nc4ccccc4s3)n2)cc1 | -8 | -3 | x | 7 | 32 | -15
N#Cc1c(NC(=S)NC(=O)c2ccccc2)sc2c1CCN(CCc1ccccc1)C2 | 16 | 71* | x | 29 | 47 | 65*
